Measurements from ChEMBL document CHEMBL1149797, “Synthesis and in vitro antibacterial activities of novel oxazolidinones” (Eur J Med Chem, 2008).
Converted amounts (≈) assume the structure as drawn.

Legend:
[1] = test system: Bacillus pumilus; experiment: Antibacterial activity against Bacillus pumilus ATCC 14884 by broth microdilution technique; format: functional
How it was run: (§1)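 Broth microdilution per CLSI (NCCLS) guidelines. Compounds were dissolved in DMSO with water added to give an 80% DMSO stock, then diluted 1:10 to working solutions in water or medium. They were tested at 0.125, 0.25, 0.5, 1, 2, 4, 8 and 16 (two-fold series) against the final inoculum. Each run included sterility controls and vehicle controls (plain medium; 4%, 2%, 1% DMSO). MIC was read as growth inhibition.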

[2] = test system: Staphylococcus aureus; experiment: Antibacterial activity against Staphylococcus aureus ATCC 25923 by broth microdilution technique; format: functional; how it was run: as §1
[3] = test system: Staphylococcus aureus; experiment: Antibacterial activity against linezolid-resistant Staphylococcus aureus NRS 120 with G 2576T mutation by broth microdilution technique; format: functional
How it was run: (§2)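 Broth microdilution per NCCLS/CLSI. Compounds dissolved in DMSO with water added to give an 80% DMSO stock. Stock diluted 1:10 in 4-8% DMSO in water or medium to make the working solution. Tested at […]. Sterility controls run with each set. Inoculum viability controls included plain medium and 4%, 2% and 1% DMSO vehicle. MIC taken as growth inhibition.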

[4] = test system: Staphylococcus aureus; experiment: Antibacterial activity against Staphylococcus aureus ATCC 9144 by broth microdilution technique; format: functional; how it was run: as §2
[5] = test system: Staphylococcus aureus; experiment: Antibacterial activity against Staphylococcus aureus ATCC 14154 by broth microdilution technique; format: functional; how it was run: as §2
[6] = test system: Staphylococcus aureus; experiment: Antibacterial activity against methicillin-resistant Staphylococcus aureus ATCC 700699 by broth microdilution technique; format: functional; how it was run: as §2
[7] = test system: Staphylococcus aureus; experiment: Antibacterial activity against Staphylococcus aureus ATCC 29213 by broth microdilution technique; format: functional; how it was run: as §2
[8] = test system: Bacillus cereus; experiment: Antibacterial activity against Bacillus cereus ATCC 11778 by broth microdilution technique; format: functional; how it was run: as §1
[9] = test system: Staphylococcus aureus; experiment: Antibacterial activity against linezolid-resistant Staphylococcus aureus NRS 119 with G 2576T mutation by broth microdilution technique; format: functional; how it was run: as §2
[10] = test system: Streptococcus pneumoniae; experiment: Antibacterial activity against multidrug-resistant Streptococcus pneumoniae ATCC 700904 by broth microdilution technique; format: functional; how it was run: as §2
[11] = test system: Enterococcus faecalis; experiment: Antibacterial activity against multidrug-resistant Enterococcus faecalis ATCC 700802 by broth microdilution technique; format: functional; how it was run: as §2
[12] = test system: Staphylococcus epidermidis; experiment: Antibacterial activity against Staphylococcus epidermidis ATCC 155 by broth microdilution technique; format: functional; how it was run: as §1
[13] = test system: Streptococcus pyogenes; experiment: Antibacterial activity against Streptococcus pyogenes ATCC 14289 by broth microdilution technique; format: functional; how it was run: as §1
[14] = test system: Enterococcus faecalis; experiment: Antibacterial activity against Enterococcus faecalis ATCC 35550 by broth microdilution technique; format: functional; how it was run: as §1
[15] = test system: Enterococcus faecium; experiment: Antibacterial activity against vancomycin-resistant Enterococcus faecium ATCC 700221 by broth microdilution technique; format: functional; how it was run: as §2
[16] = test system: Enterococcus faecalis; experiment: Antibacterial activity against Enterococcus faecalis ATCC 14506 by broth microdilution technique; format: functional; how it was run: as §1
[17] = Tmax in Sprague-Dawley rat at 30 mg/kg, po; format: ADME, organism-based; design: dose 30 mg/kg, route oral; conditions: in vivo
How it was run: (§3)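 Male Sprague-Dawley rats, 8-10 weeks old, fasted 18 h, fed again 4 h after dosing, water ad libitum. Oral dose of 30 mg/kg as a homogeneous suspension in 0.5% w/v CMC in normal saline. Serial retro-orbital samples into heparinized tubes; plasma separated at ambient temperature and assayed at once by HPLC with calibrators in drug-free rat plasma. Cmax, tmax, AUC0-∞ and t1/2 calculated.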

[18] = Bioavailability in Sprague-Dawley rat at 30 mg/kg, po; conditions: in vivo
[19] = Cmax in Sprague-Dawley rat at 30 mg/kg, po; format: ADME, organism-based; design: dose 30 mg/kg, route oral; conditions: in vivo; how it was run: as §3
[20] = AUC in Sprague-Dawley rat at 30 mg/kg, po; format: ADME, organism-based; design: dose 30 mg/kg, route oral; conditions: plasma; how it was run: as §3
[21] = Cmax in Sprague-Dawley rat at 10 mg/kg, iv; format: ADME, organism-based; design: dose 10 mg/kg, route intravenous; conditions: in vivo
How it was run: (§4)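 Male Sprague-Dawley rats, 8-10 weeks old, fasted 18 h, with food returned 4 h post-dose and water free. The compound was given as a clear solution in PEG-400/cremophore/ethanol/propylene glycol/saline via the tail vein at 10 mg/kg. Retro-orbital blood went into heparinized tubes at intervals, and plasma was spun and analysed immediately by HPLC against spiked rat-plasma calibrators. Cmax, tmax, AUC0-∞ and t1/2 were derived.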

[22] = Tmax in Sprague-Dawley rat at 10 mg/kg, iv; format: ADME, organism-based; design: dose 10 mg/kg, route intravenous; conditions: in vivo; how it was run: as §4
[23] = AUC in Sprague-Dawley rat at 10 mg/kg, iv; format: ADME, organism-based; design: dose 10 mg/kg, route intravenous; conditions: plasma; how it was run: as §4
[24] = Half life in Sprague-Dawley rat at 10 mg/kg, iv; format: ADME, organism-based; design: dose 10 mg/kg, route intravenous; conditions: in vivo
How it was run: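 The compound was given as a clear solution in PEG-400/cremophore/ethanol/propylene glycol/saline via the tail vein at 10 mg/kg. Retro-orbital blood went into heparinized tubes at intervals, and plasma was spun and analysed immediately by HPLC against spiked rat-plasma calibrators. Cmax, tmax, AUC0-∞ and t1/2 were derived.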

[25] = Half life in Sprague-Dawley rat at 30 mg/kg, po; format: ADME, organism-based; design: dose 30 mg/kg, route oral; conditions: in vivo; how it was run: as §3
[26] = Tmax in Sprague-Dawley rat at 25 mg/kg, po; format: ADME, organism-based; design: dose 25 mg/kg, route oral; conditions: in vivo

Row | SMILES | MIC [1] [µg/mL] | MIC [2] [µg/mL] | MIC [3] [µg/mL] | MIC [4] [µg/mL] | MIC [5] [µg/mL] | MIC [6] [µg/mL] | MIC [7] [µg/mL] | MIC [8] [µg/mL] | MIC [9] [µg/mL] | MIC [10] [µg/mL] | MIC [11] [µg/mL] | MIC [12] [µg/mL] | MIC [13] [µg/mL] | MIC [14] [µg/mL] | MIC [15] [µg/mL] | MIC [16] [µg/mL] | also measured
1 | CC(=O)NC[C@H]1CN(c2ccc(N3CCN(C(=O)/C=C/c4ccc([N+](=O)[O-])s4)CC3)c(F)c2)C(=O)O1 | 0.5 (≈ 0.966 µM) | 0.25 (≈ 0.483 µM) | 4 (≈ 7.73 µM) | 0.25 (≈ 0.483 µM) | 0.25 (≈ 0.483 µM) | 0.25 (≈ 0.483 µM) | 0.25 (≈ 0.483 µM) | 1 (≈ 1.93 µM) | 4 (≈ 7.73 µM) | ≤ 0.125 | 0.5 (≈ 0.966 µM) | ≤ 0.12 | 0.12 (≈ 0.232 µM) | 0.5 (≈ 0.966 µM) | 0.5 (≈ 0.966 µM) | 0.25 (≈ 0.483 µM) | –
2 | CC(=O)NC[C@H]1CN(c2ccc([N+]3([O-])CCN(C(=O)/C=C/c4ccc([N+](=O)[O-])o4)CC3)c(F)c2)C(=O)O1 | – | 0.5 (≈ 0.966 µM) | 2 (≈ 3.86 µM) | – | 1 (≈ 1.93 µM) | 0.5 (≈ 0.966 µM) | 1 (≈ 1.93 µM) | – | 2 (≈ 3.86 µM) | 0.25 (≈ 0.483 µM) | 1 (≈ 1.93 µM) | 0.12 (≈ 0.232 µM) | 0.12 (≈ 0.232 µM) | 1 (≈ 1.93 µM) | 0.5 (≈ 0.966 µM) | – | Tmax [17]: 10.2 min; bioavailability [18]: 60%; Cmax [19]: 1210 ng/mL; AUC [20]: 1870 ng·h/mL; Cmax [21]: 9180 ng/mL; Tmax [22]: 0 h; AUC [23]: 1030 ng·h/mL; half-life [24]: 57 min; half-life [25]: 58.2 min
3 | CC(=O)NC[C@H]1CN(c2ccc(N3CCN(C(=O)CO)CC3)c(F)c2)C(=O)O1 [EPEREZOLID] | 1 (≈ 2.54 µM) | 2 (≈ 5.07 µM) | > 16 | 2 (≈ 5.07 µM) | 1 (≈ 2.54 µM) | 1 (≈ 2.54 µM) | 2 (≈ 5.07 µM) | 2 (≈ 5.07 µM) | > 16 | 0.5 (≈ 1.27 µM) | 1 (≈ 2.54 µM) | 2 (≈ 5.07 µM) | 0.5 (≈ 1.27 µM) | 2 (≈ 5.07 µM) | 1 (≈ 2.54 µM) | 1 (≈ 2.54 µM) | –
4 | CC(=O)NC[C@H]1CN(c2ccc(N3CCN(C(=O)/C=C/c4ccc([N+](=O)[O-])o4)CC3)c(F)c2)C(=O)O1 | ≤ 0.12 | 0.12 (≈ 0.239 µM) | 2 (≈ 3.99 µM) | 0.12 (≈ 0.239 µM) | 0.12 (≈ 0.239 µM) | 0.12 (≈ 0.239 µM) | 0.12 (≈ 0.239 µM) | ≤ 0.12 | 2 (≈ 3.99 µM) | 0.25 (≈ 0.499 µM) | 0.5 (≈ 0.997 µM) | ≤ 0.12 | ≤ 0.12 | 0.25 (≈ 0.499 µM) | 0.12 (≈ 0.239 µM) | 0.25 (≈ 0.499 µM) | –
5 | CC(=O)NC[C@H]1CN(c2ccc(N3CCN(C/C=C/c4ccco4)CC3)c(F)c2)C(=O)O1 | 2 (≈ 4.52 µM) | 2 (≈ 4.52 µM) | – | – | – | – | – | 0.5 (≈ 1.13 µM) | – | – | – | 8 (≈ 18.1 µM) | 0.5 (≈ 1.13 µM) | 2 (≈ 4.52 µM) | – | – | –
6 | CC(=O)NC[C@H]1CN(c2ccc(N3CCN(C/C=C/c4ccc([N+](=O)[O-])o4)CC3)c(F)c2)C(=O)O1 | 0.25 (≈ 0.513 µM) | 1 (≈ 2.05 µM) | – | – | – | – | – | 0.25 (≈ 0.513 µM) | – | – | – | 0.5 (≈ 1.03 µM) | 0.12 (≈ 0.246 µM) | 1 (≈ 2.05 µM) | – | – | –
7 | CC(=O)NC[C@H]1CN(c2ccc(N3CCOCC3)c(F)c2)C(=O)O1 [LINEZOLID] | 0.5 (≈ 1.48 µM) | – | > 16 | – | 1 (≈ 2.96 µM) | 1 (≈ 2.96 µM) | – | 2 (≈ 5.93 µM) | > 16 | 0.25 (≈ 0.741 µM) | – | 1 (≈ 2.96 µM) | 1 (≈ 2.96 µM) | – | 1 (≈ 2.96 µM) | – | Tmax [26]: 18.6 min; Tmax [22]: 0 h
8 | CC(=O)NC[C@H]1CN(c2ccc(N3CCN(C(=O)/C=C/c4ccc(CO)o4)CC3)c(F)c2)C(=O)O1 | 4 (≈ 8.22 µM) | 4 (≈ 8.22 µM) | – | – | – | – | – | 2 (≈ 4.11 µM) | – | – | – | 1 (≈ 2.06 µM) | 1 (≈ 2.06 µM) | 2 (≈ 4.11 µM) | – | – | –
9 | CC(=O)NC[C@H]1CN(c2ccc(N3CCN(C(=O)/C=C/c4cccnc4)CC3)c(F)c2)C(=O)O1 | 1 (≈ 2.14 µM) | 1 (≈ 2.14 µM) | – | – | – | – | – | 1 (≈ 2.14 µM) | – | – | – | 0.5 (≈ 1.07 µM) | 0.5 (≈ 1.07 µM) | 2 (≈ 4.28 µM) | – | – | –
